Test results from ChEMBL document CHEMBL1154674, “Synthesis and evaluation of three 18F-labeled aminophenylbenzothiazoles as amyloid imaging agents” (J Med Chem, 2009).

Assays:
Format in all cases: ADME, organism-based, Macaca mulatta
[1] = Drug level in normal rhesus monkey white matter assessed as standard uptake value at 96.3 MBq, iv after 27.5 mins by microPET; settings: in vivo
[2] = Drug level in normal rhesus monkey thalamus assessed as standard uptake value at 96.3 MBq, iv after 27.5 mins by microPET; settings: in vivo
[3] = Drug level in normal rhesus monkey pons assessed as standard uptake value at 96.3 MBq, iv after 27.5 mins by microPET; settings: in vivo
[4] = Drug level in normal rhesus monkey cerebellum assessed as standard uptake value at 96.3 MBq, iv after 1.5 mins by microPET; settings: in vivo, 0.025 h
How it was run: (§1)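 One normal rhesus monkey, each tracer given iv via the vena saphena (81.2, 96.3 or 109.4 MBq), with 1 day between tracer injections. Dynamic brain μPET over 180 min used frames of 5 × 60 s, 5 × 120 s, 9 × 300 s and 12 × 600 s. Images were reconstructed by filtered back projection with a RAMP filter. Regional time-activity curves were expressed as SUV.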

[5] = Drug level in normal rhesus monkey frontal cortex assessed as standard uptake value at 96.3 MBq, iv after 32.5 mins by microPET; settings: in vivo
[6] = Drug level in normal rhesus monkey pons assessed as standard uptake value at 81.2 MBq, iv after 22.5 mins by microPET; settings: in vivo, 0.375 h
[7] = Drug level in normal rhesus monkey parietal cortex assessed as standard uptake value at 81.2 MBq, iv after 0.5 mins by microPET; settings: in vivo
[8] = Drug level in normal rhesus monkey parietal cortex assessed as standard uptake value at 81.2 MBq, iv after 155 mins by microPET; settings: in vivo
[9] = Drug level in normal rhesus monkey white matter assessed as standard uptake value at 81.2 MBq, iv after 8 mins by microPET; settings: in vivo
[10] = Drug level in normal rhesus monkey thalamus assessed as standard uptake value at 81.2 MBq, iv after 0.5 mins by microPET; settings: in vivo
[11] = Drug level in normal rhesus monkey cerebellum assessed as standard uptake value at 81.2 MBq, iv after 145 mins by microPET; settings: in vivo; how it was run: as §1
[12] = Drug level in normal rhesus monkey frontal cortex assessed as standard uptake value at 81.2 MBq, iv after 2.5 mins by microPET; settings: in vivo
[13] = Drug level in normal rhesus monkey frontal cortex assessed as standard uptake value at 81.2 MBq, iv after 10 mins by microPET; settings: in vivo
How it was run: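 Single normal rhesus monkey; each tracer given iv via the vena saphena, with 1 day between tracer injections. Dynamic μPET ran 180 min (5×60 s, 5×120 s, 9×300 s, 12×600 s). Images were reconstructed by filtered back projection with a RAMP filter. Regional time-activity curves were expressed as SUV.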

[14] = Drug level in normal rhesus monkey frontal cortex assessed as standard uptake value at 81.2 MBq, iv after 32.5 mins by microPET; settings: in vivo
[15] = Drug level in normal rhesus monkey cerebellum assessed as standard uptake value at 81.2 MBq, iv after 8 mins by microPET; settings: in vivo; how it was run: as §1
[16] = Drug level in normal rhesus monkey cerebellum assessed as standard uptake value at 81.2 MBq, iv after 14 mins by microPET; settings: in vivo; how it was run: as §1
[17] = Drug level in normal rhesus monkey cerebellum assessed as standard uptake value at 152.9 MBq, iv after 2.5 mins by microPET; settings: in vivo
How it was run: (§2)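 One normal rhesus monkey received each tracer via the vena saphena, with 1 day between injections. Dynamic μPET ran 180 min for 18F tracers (5×60 s, 5×120 s, 9×300 s, 12×600 s) and 90 min for the 11C tracer (5×60 s, 5×120 s, 9×300 s, 3×600 s). Filtered back-projection reconstruction (RAMP filter) was used. Time-activity curves were drawn to give regional SUV.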

[18] = Drug level in normal rhesus monkey cerebellum assessed as standard uptake value at 152.9 MBq, iv after 37.5 mins by microPET; settings: in vivo, 0.625 h; how it was run: as §2
[19] = Drug level in normal rhesus monkey frontal cortex assessed as standard uptake value at 152.9 MBq, iv after 1.5 mins by microPET; settings: in vivo, 0.025 h
How it was run: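 One normal rhesus monkey, tracer given iv via the vena saphena (152.9 MBq), with at least 1 day between tracer injections. Dynamic brain μPET over 90 min used frames of 5 × 60 s, 5 × 120 s, 9 × 300 s and 3 × 600 s. Images were reconstructed by filtered back projection with a RAMP filter. Regional time-activity curves were expressed as SUV.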

[20] = Drug level in normal rhesus monkey frontal cortex assessed as standard uptake value at 152.9 MBq, iv after 65 mins by microPET; settings: in vivo
How it was run: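 Single normal rhesus monkey; tracer given iv via the vena saphena, 1 day apart from the other tracer injections. Dynamic μPET ran 90 min (5×60 s, 5×120 s, 9×300 s, 3×600 s). Images were reconstructed by filtered back projection with a RAMP filter. Regional time-activity curves were expressed as SUV.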

[21] = Drug level in normal rhesus monkey white matter assessed as standard uptake value at 152.9 MBq, iv after 0.5 mins by microPET; settings: in vivo
[22] = Drug level in normal rhesus monkey white matter assessed as standard uptake value at 152.9 MBq, iv after 12 mins by microPET; settings: in vivo, 0.2 h
[23] = Drug level in normal rhesus monkey pons assessed as standard uptake value at 152.9 MBq, iv after 4.5 mins by microPET; settings: in vivo, 0.075 h
[24] = Drug level in normal rhesus monkey pons assessed as standard uptake value at 152.9 MBq, iv after 6 mins by microPET; settings: in vivo, 0.1 h
[25] = Drug level in normal rhesus monkey pons assessed as standard uptake value at 152.9 MBq, iv after 37.5 mins by microPET; settings: in vivo, 0.625 h
[26] = Drug level in normal rhesus monkey pons assessed as standard uptake value at 152.9 MBq, iv after 57.5 mins by microPET; settings: in vivo
[27] = Drug level in normal rhesus monkey parietal cortex assessed as standard uptake value at 152.9 MBq, iv after 75 mins by microPET; settings: in vivo, 1.25 h
[28] = Drug level in normal rhesus monkey thalamus assessed as standard uptake value at 109.4 MBq, iv after 117 mins by microPET; settings: in vivo, 1.95 h
[29] = Drug level in normal rhesus monkey cerebellum assessed as standard uptake value at 109.4 MBq, iv after 22.5 mins by microPET; settings: in vivo, 0.375 h; how it was run: as §2
[30] = Drug level in normal rhesus monkey thalamus assessed as standard uptake value at 109.4 MBq, iv after 32.5 mins by microPET; settings: in vivo
[31] = Drug level in normal rhesus monkey cerebellum assessed as standard uptake value at 109.4 MBq, iv after 0.875 mins by microPET; settings: in vivo, 52 s
[32] = Drug level in normal rhesus monkey frontal cortex assessed as standard uptake value at 109.4 MBq, iv after 123 mins by microPET; settings: in vivo, 2.05 h
[33] = Drug level in normal rhesus monkey parietal cortex assessed as standard uptake value at 109.4 MBq, iv after 69 mins by microPET; settings: in vivo, 1.15 h

For `CN(C)c1ccc2nc(-c3ccc([18F])cc3)sc2c1`, the SUV [1] was 1.39, the SUV [2] was 2.31 and the SUV [3] was 1.61. For the same compound, the SUV [4] was 1.17 and the SUV [5] was 2.14.

In the case of `CNc1ccc2nc(-c3ccc([18F])cc3)sc2c1`, the SUV [6] is reported as 5.688, the SUV [7] is reported as 0.924 and the SUV [8] is reported as 2.662. For the same compound, the SUV [9] was 3.412, the SUV [10] was 0.855 and the SUV [11] was 1.602. For the same compound, the SUV [12] was 4.284, the SUV [13] was 5.813 and the SUV [14] was 5.574. For the same compound, the SUV [15] was 2.781 and the SUV [16] was 2.614.

Compound `[11CH3]Nc1ccc(-c2nc3ccc(O)cc3s2)cc1` [PITTSBURGH COMPOUND B] has an SUV [17] of 1.545, an SUV [18] of 0.996 and an SUV [19] of 0.478. The SUV [20] was 0.653, the SUV [21] was 0.038 and the SUV [22] was 1.434. It also gave an SUV [23] of 2.008, an SUV [24] of 2.044 and an SUV [25] of 1.229. The SUV [26] was 0.95 and the SUV [27] was 0.682.

Compound `Nc1ccc2nc(-c3ccc([18F])cc3)sc2c1` has an SUV [28] of 4.66, an SUV [29] of 4.4 and an SUV [30] of 5.59. It also gave an SUV [31] of 3.51, an SUV [32] of 4.13 and an SUV [33] of 4.1.
